Source: PubChem BioAssay
CHT block = inhibitors of human choline transporter CHT; AID 488975; 310,000 tested, 0.86% active; CHT-expressing cells, membrane potential dye, choline response; hits give low values; Q9GZV3; B-score at 10 µM;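 active = B-score over 3 SD under the library average, and starting fluorescence ratio not unusually high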;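 note: choline stimulus applied at its EC90 after an EC20 pre-addition; B-score computed on integrated fluorescence ratio after choline addition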
Target sequence (Q9GZV3 whole entry, looked up): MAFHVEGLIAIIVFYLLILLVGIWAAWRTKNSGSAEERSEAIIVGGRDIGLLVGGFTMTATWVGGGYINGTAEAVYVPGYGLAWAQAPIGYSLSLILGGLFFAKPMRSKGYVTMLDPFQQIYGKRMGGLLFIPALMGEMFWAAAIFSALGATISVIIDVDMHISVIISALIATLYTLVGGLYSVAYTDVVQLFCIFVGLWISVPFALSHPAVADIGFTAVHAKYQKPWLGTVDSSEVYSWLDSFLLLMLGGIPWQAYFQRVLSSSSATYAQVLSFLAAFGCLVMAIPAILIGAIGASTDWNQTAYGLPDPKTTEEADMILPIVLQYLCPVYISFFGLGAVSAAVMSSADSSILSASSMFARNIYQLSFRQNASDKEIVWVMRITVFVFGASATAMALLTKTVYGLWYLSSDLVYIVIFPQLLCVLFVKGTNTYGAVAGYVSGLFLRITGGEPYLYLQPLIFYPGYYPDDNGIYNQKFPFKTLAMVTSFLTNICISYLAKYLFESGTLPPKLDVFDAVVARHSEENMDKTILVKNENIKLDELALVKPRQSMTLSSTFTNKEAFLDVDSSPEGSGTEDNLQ
IMP-1 inhibitor = inhibitors of Pseudomonas aeruginosa IMP-1 metallo-beta-lactamase; purified IMP-1, nitrocefin hydrolysis, epi-absorbance fluorescence; inhibition, % at 5.6 µM; 290,000 tested, 0.45% active;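 active = inhibition above the mean plus 3 SD of all compounds in the same screening run, cut at about 4.5% in these data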
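System: Purified recombinant IMP-1 metallo-beta-lactamase enzyme | Measured by: Fluorescence quenching readout, ex 480/em 530 nm | Replication: Singlicate | Incubation: 15 min preincubation plus 25 min reaction at 25 °C | Evaluation: Percent inhibition from optical density relative to buffer-blank wells | Benchmarks: DMSO with and without IMP-1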
VIM-2 inhibitor = inhibitors of Pseudomonas aeruginosa VIM-2 metallo-beta-lactamase. purified VIM-2, nitrocefin hydrolysis, epi-absorbance fluorescence. inhibition, % at 5.6 µM. 290,000 tested, 0.89% active. AID 1527;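 active = inhibition above the mean of all tested compounds plus 3 SD, cutoff set per screening run, cut at about 7.5% in these data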;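 note: red hydrolysis product quenches plate fluorescence so inhibitors raise well fluorescence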
ANO1 block = blocks the mouse calcium-activated chloride channel TMEM16A | Q8BHY3 | HEK293 TMEM16A/YFP iodide influx fluorescence, ionomycin | normalized B-score (activity score, 25-100; higher = stronger inhibition) at 10 µM | 310,000 tested, 1.2% active;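 active = ratio plate-corrected score three or more library SD toward inhibition, starting fluorescence score within five deviations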;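 note: score derived from kinetic fluorescence span divided by baseline fluorescence per well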
TMEM16A act = activators or potentiators of mouse TMEM16A chloride channel; HEK293 TMEM16A/YFP-H148Q/I152L, iodide quench fluorescence; hits give low values; 340,000 tested, 0.3% active; AID 623877; B-score at 10 µM; Q8BHY3;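 active = fluorescence-ratio B-score plate-corrected deviation score at least 3 library SD below zero, with starting fluorescence score within 5 deviations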;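 note: channel opened by trigger with iodide after compound preincubation; score built on the fluorescence ratio of max minus min over baseline; more negative score means more quench and so TMEM16A activation or potentiation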
CHT allo act = allosterically activates the human high affinity choline transporter; Q9GZV3; CHT-expressing cells, membrane potential dye, choline EC20; hits give high values; LV-AA mutant CHT in HEK293 cells; B-score at 10 µM; 310,000 tested, 0.49% active; AID 488977;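 active = initial fluorescence not abnormally high and integrated response B-score, plate-corrected, over 3 SD above library mean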
A number is an active result; 0 = inactive; - = no result given. Compounds with a hit are over-represented: about 3.4% of the library has one in this group of screens.

SMILES	CHT block	IMP-1 inhibitor	VIM-2 inhibitor	ANO1 block	TMEM16A act	CHT allo act
O=C(Nc1ccc(NC(=O)C2CC2)cc1)c1cccs1	0	0	0	0	0	0
Cc1cc(=O)oc2cc(NC(=O)c3ccc(OC(F)F)cc3)ccc12	0	8.7	0	0	0	0
CCn1c(=O)c2cc(C(=O)NCCC(C)C)sc2c2ccccc21	0	0	0	0	0	0
Cc1ccccc1C(=O)NCCCNC(=O)c1ccccc1C	0	-	-	0	0	0
O=C1OC(c2ccccc2)=N/C1=C\C=C\c1ccco1	0	0	0	0	0	0
COc1cc2[nH]c(=O)n(CCC(=O)N3CCC(N4CCCCC4)CC3)c(=O)c2cc1OC	0	0	7.8	0	0	0
CC(C)(C)n1ncc2c(=O)n(CC(=O)NC3CCCCC3)cnc21	0	0	0	0	0	0
CC(Sc1ncnc2sc(-c3ccccc3)cc12)C(=O)N1CCNC1=O (stereo unspecified)	-	-	-	-	0	-
CCC1Nc2ncnc(N3CCOCC3)c2N(Cc2ccc(Cl)cc2)C1=O (stereo unspecified)	-	-	-	-	0	-
NC(=S)N/N=C1\CC(n2nnn(-c3cccc(Cl)c3)c2=S)C2COC1O2 (stereo unspecified)	0	0	0	0	-5.6	0
O=C(Nc1cccc(Cl)c1)c1cc(S(=O)(=O)N2CCOCC2)cs1	0	0	0	0	0	0
COc1ccc(NC(=O)COC(=O)Cn2cnc3ccccc32)cc1	-	-	-	-	0	-
Cc1ccc(C)c(-c2cc(C(=O)NNC(=S)NCC(C)C)c3ccccc3n2)c1	0	0	0	100	0	0
O=C(O)/C(=C\c1ccccc1OC(F)F)c1ccc(-c2ccccc2)cc1	0	7.3	0	0	0	0
CCN1C(=O)[C@@H]2Cc3c([nH]c4ccccc34)C(c3ccc(OC)cc3)N2C1=S (stereo partly specified)	0	0	0	0	0	0
Nc1c(C(=O)Nc2cccc(F)c2)nnn1-c1ccc2c(c1)OCCO2	0	18	0	0	0	0
Oc1c(CN2CCCCC2)cc(COCc2ccccc2)c2cccnc12	0	0	12	0	0	0
COc1cc(/C=N/N=C(N)N)ccc1OCc1ccccc1Cl	0	0	0	100	0	0
c1ccc(-c2ccc3ccccc3n2)cc1	0	-	-	0	0	0
O=C(NC(Cc1ccccc1)C(=O)O)c1cccnc1Cl (stereo unspecified)	0	0	0	0	0	0
O=C(NN1C(=O)C2C(c3ccccc3)C=CC(c3ccccc3)C2C1=O)c1ccccc1 (stereo unspecified)	0	34	0	0	0	0
NS(=O)(=O)c1ccc(CCNC(=O)c2cnccn2)cc1	0	0	0	0	0	0
COc1cc(CCC(=O)OCC(=O)Nc2cc(S(=O)(=O)N3CCOCC3)ccc2Cl)cc(OC)c1OC	-	-	-	-	0	-
CCOc1ccc(NC(=O)CN(C)C(=O)c2cc([N+](=O)[O-])ccc2Sc2ccccc2)cc1OCC	-	-	-	-	0	-
COC(=O)COc1ccc(C2Nc3c(Cl)ccc(C(=O)O)c3C3C=CCC32)cc1 (stereo unspecified)	0	12	0	0	0	0
SMILES	CHT block	IMP-1 inhibitor	VIM-2 inhibitor	ANO1 block	TMEM16A act	CHT allo act
CCOC(=O)c1sc(NC(=O)c2ccc(Cl)s2)cc1C	0	0	0	0	-15	0
CCOC(=O)N1CCN(C2=Nc3cccc4cccc2c34)CC1	-7.1	0	0	0	0	0
Cn1c(SCC(=O)N2CCc3ccccc3C2)nnc1-c1ccncc1	0	0	0	0	0	0
CC1CCC(NC(=O)Cn2cnc3sccc3c2=O)CC1 (stereo unspecified)	-	-	-	-	-4.8	-
CCC(C)(C)NC(=O)C(c1ccc(C)o1)N(Cc1cccs1)C(=O)Cn1nnc2ccccc21 (stereo unspecified)	0	10.0	0	0	0	0
CSc1ccc(C(=O)NC2CCSc3ccccc32)cc1 (stereo unspecified)	0	0	0	0	0	0
COc1ccc(CCNc2c(C)c(C)nc3ncnn23)cc1	0	0	8.8	0	0	0
O=Cc1[nH]c2ccccc2c1N(C(=O)CCl)c1ccc([N+](=O)[O-])cc1	0	0	0	25	0	0
O=C(O)C1Nc2c(cccc2C(F)(F)F)C2C=CCC12 (stereo unspecified)	0	0	0	0	-	0
